Measurements: ChEMBL document CHEMBL3351394 (J Med Chem, 2014)

Legend:
[1] = biological target: T1, Bile acid receptor (Homo sapiens) (UniProt Q96RI1); experiment: Agonist activity at FXR in human HepG2 cells assessed as induction of SHP mrNA expression at 0.1 uM by quantitative PCR method; format: cell-based
T1 sequence (whole entry): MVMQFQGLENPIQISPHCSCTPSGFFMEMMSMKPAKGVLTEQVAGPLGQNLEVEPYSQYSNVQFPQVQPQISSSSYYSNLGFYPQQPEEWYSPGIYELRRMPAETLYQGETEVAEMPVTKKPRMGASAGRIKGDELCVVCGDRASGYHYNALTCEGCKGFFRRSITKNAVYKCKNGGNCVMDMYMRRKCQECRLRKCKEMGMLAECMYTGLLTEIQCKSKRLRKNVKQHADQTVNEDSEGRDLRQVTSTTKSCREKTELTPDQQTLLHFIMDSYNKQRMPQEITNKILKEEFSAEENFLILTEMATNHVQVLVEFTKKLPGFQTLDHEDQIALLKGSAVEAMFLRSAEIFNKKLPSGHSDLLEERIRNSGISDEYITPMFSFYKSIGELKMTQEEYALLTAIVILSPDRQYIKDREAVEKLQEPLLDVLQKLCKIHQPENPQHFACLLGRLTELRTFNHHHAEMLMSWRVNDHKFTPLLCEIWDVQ
In short: (§1)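 HepG2 cells were seeded at 2 × 10⁶ per well. After 24 h they were switched to MEM with 1% charcoal-stripped FCS, and 24 h later dosed with compound (0.1, 0.3, 1, 3, 10 μM; 0.1% DMSO final) for 24 h. Total RNA was reverse transcribed and analysed by qPCR, GAPDH-normalized, ΔΔCt method. Samples were run in duplicate in ≥4 independent experiments.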

[2] = biological target: T1, Bile acid receptor (Homo sapiens); experiment: Agonist activity at FXR in human HepG2 cells assessed as induction of CYP7A1 mrNA expression at 0.1 uM by quantitative PCR method; format: cell-based; in short: as §1
[3] = biological target: T1, Bile acid receptor (Homo sapiens); experiment: Agonist activity at FXR in human HepG2 cells assessed as induction of CYP7A1 mrNA expression at 0.3 uM by quantitative PCR method; format: cell-based; in short: as §1
[4] = biological target: T1, Bile acid receptor (Homo sapiens); experiment: Agonist activity at FXR in human HepG2 cells assessed as induction of CYP7A1 mrNA expression at 3 uM by quantitative PCR method; format: cell-based; in short: as §1
[5] = biological target: T1, Bile acid receptor (Homo sapiens); experiment: Agonist activity at FXR in human HepG2 cells assessed as induction of OSTalpha mrNA expression at 0.1 uM by quantitative PCR method; format: cell-based; in short: as §1
[6] = biological target: T1, Bile acid receptor (Homo sapiens); experiment: Agonist activity at FXR in human HepG2 cells assessed as induction of OSTalpha mrNA expression at 1 uM by quantitative PCR method; format: cell-based; in short: as §1
[7] = biological target: T1, Bile acid receptor (Homo sapiens); experiment: Agonist activity at FXR in human HepG2 cells assessed as induction of OSTalpha mrNA expression at 3 uM by quantitative PCR method; format: cell-based; in short: as §1
[8] = biological target: T1, Bile acid receptor (Homo sapiens); experiment: Agonist activity at FXR in human HepG2 cells assessed as induction of OSTalpha mrNA expression at 10 uM by quantitative PCR method; format: cell-based; in short: as §1
[9] = biological target: T1, Bile acid receptor (Homo sapiens); experiment: Agonist activity at FXR in human HepG2 cells assessed as induction of BSEP mrNA expression at 3 uM by quantitative PCR method; format: cell-based; in short: as §1
[10] = biological target: T1, Bile acid receptor (Homo sapiens); experiment: Agonist activity at FXR in human HepG2 cells assessed as induction of BSEP mrNA expression at 10 uM by quantitative PCR method; format: cell-based; in short: as §1
[11] = biological target: T1, Bile acid receptor (Homo sapiens); experiment: Agonist activity at FXR in human HepG2 cells assessed as induction of IBABP mrNA expression at 0.3 uM by quantitative PCR method; format: cell-based
[12] = biological target: T1, Bile acid receptor (Homo sapiens); experiment: Agonist activity at FXR in human HepG2 cells assessed as induction of IBABP mrNA expression at 10 uM by quantitative PCR method; format: cell-based
[13] = biological target: T2, G-protein coupled bile acid receptor 1 (Homo sapiens, UniProt Q8TDU6); experiment: Activity at TGR5 in human NCI-H716 cells assessed as effect on intracellular cAMP accumulation incubated for 60 mins by HTR-FRET assay; format: functional, cell-based
T2 sequence (Q8TDU6 whole entry): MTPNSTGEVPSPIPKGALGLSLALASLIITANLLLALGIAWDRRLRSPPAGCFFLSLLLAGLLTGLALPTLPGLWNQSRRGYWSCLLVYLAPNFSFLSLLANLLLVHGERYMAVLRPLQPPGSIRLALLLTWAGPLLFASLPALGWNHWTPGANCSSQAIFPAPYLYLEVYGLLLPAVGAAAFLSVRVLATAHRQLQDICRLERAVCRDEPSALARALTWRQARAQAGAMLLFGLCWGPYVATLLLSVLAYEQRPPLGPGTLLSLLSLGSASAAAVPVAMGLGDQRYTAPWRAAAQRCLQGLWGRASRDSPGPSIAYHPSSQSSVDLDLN
In short: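 NCI-H716 cells on Matrigel-coated plates were stimulated 24 h after plating with increasing compound concentrations for 60 min at 37 °C in OptiMEM containing 1 mM IBMX. Intracellular cAMP was read by HTRF (Lance kit).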

[14] = biological target: T3, Peroxisome proliferator-activated receptor delta (Homo sapiens, UniProt Q03181); experiment: Activity at GAL4-tagged PPARdelta (unknown origin) expressed in COS7 cells assessed as receptor transactivation by luciferase reporter gene assay; format: cell-based, COS-7
T3 sequence (Q03181 whole entry): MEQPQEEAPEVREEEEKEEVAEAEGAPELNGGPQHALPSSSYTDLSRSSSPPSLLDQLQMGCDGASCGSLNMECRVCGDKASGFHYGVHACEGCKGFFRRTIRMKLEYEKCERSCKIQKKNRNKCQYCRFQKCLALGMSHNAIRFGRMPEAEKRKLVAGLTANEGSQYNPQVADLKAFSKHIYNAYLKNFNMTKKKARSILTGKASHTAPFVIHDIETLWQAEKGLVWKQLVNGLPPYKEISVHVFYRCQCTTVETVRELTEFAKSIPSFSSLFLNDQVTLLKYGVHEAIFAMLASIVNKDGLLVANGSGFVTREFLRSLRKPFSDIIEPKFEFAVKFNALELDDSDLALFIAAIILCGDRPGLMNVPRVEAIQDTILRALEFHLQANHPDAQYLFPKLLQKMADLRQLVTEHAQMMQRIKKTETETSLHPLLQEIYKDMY
In short: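 Each PPAR subtype was tested as a Gal4 fusion carrying the human hinge region and LBD (cDNA from human monocytes) in transiently transfected COS-7 cells (Lipofectamine LTX), with a pFR-Luc reporter and pRL-SV40 for normalization. Compound in 0.1% DMSO was added 5 h post-transfection and incubated overnight. Firefly/renilla RLU was scaled to 1 μM GW7647 (α), L165,041 (δ) or pioglitazone (γ).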

[15] = organism: Homo sapiens; experiment: Selectivity index, ratio of EC50 for GAL4-tagged PPARgamma (unknown origin) to EC50 for human FXR
[16] = test system: HepG2; experiment: Cytotoxicity against human HepG2 cells assessed as compound concentration causing reduction in cell viability by WST1 assay; format: cell-based
In short: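 WST-1 viability in HepG2 cells (3 × 10⁴ per well) in DMEM with 1% FCS, after 48 h exposure to 1, 10, 30 and 100 μM compound. Controls were Revlotron 100 μM (positive) and zileuton 100 μM or DMEM/1% DMSO (negative). WST reagent was added for 45 min and absorbance read at 450/620 nm; untreated set as 100%. Three repeats in triplicate.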

Activity [1]: 239%
Activity [2]: 52%
Activity [3]: 59%
Activity [4]: 67%
Activity [5]: 151%
Activity [6]: 140%
Activity [7]: 149%
Activity [8]: 234%
Activity [11]: 145%
Activity [12]: 144%
EC50 [13]: 30 µM
EC50 [14]: 3 µM
Ratio EC50 [15]: 375
SMILES: COc1ccc(C(=O)Nc2cccc(C(=O)O)c2)c(NC(=O)c2ccc(C(C)(C)C)cc2)c1
Activity [9]: 326%
Activity [10]: 308%
Activity [16]: >= 30 uM
